Consider 3 compounds from ChEMBL document CHEMBL1136924 (J Med Chem, 2009).

Molecules are shown by their SMILES.

In assay [1] the target is T1, 5-hydroxytryptamine receptor 3A (Cavia porcellus) (UniProt O70212).
T1 sequence (whole entry): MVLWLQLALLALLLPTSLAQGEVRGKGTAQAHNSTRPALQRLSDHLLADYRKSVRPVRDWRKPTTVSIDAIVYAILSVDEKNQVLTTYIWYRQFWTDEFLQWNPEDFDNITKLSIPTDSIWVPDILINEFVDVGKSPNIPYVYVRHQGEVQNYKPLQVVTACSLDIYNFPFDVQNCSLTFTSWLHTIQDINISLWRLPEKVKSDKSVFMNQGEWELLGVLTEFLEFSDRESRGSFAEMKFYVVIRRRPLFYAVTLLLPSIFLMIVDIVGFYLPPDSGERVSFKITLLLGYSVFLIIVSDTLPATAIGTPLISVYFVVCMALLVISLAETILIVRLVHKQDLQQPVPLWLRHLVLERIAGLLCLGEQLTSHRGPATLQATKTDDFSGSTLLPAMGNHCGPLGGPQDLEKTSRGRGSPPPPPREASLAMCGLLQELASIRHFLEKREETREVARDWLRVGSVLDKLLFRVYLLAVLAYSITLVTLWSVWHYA
Put plainly: Agonist activity at 5HT3 receptor in voltage-stimulated guinea pig left atrium assessed as positive inotropic potency. Type of assay: functional, tissue-based. As to conditions: Cardiac atrium. Put shortly: (§1)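 Isolated guinea pig atria in PSS (Tyrode) with ketanserin 1 µM, 95% O2-5% CO2, pH 7.4, 35 °C. Right atrium beating spontaneously (rate); left atrium paced 1 Hz, 0.6-0.8 ms pulses near 50% threshold (force). Isometric recording after 45-60 min stabilization.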

The target of assay [2] is T1, 5-hydroxytryptamine receptor 3A (Cavia porcellus). Put plainly: Intrinsic activity at 5HT3 receptor in voltage-stimulated guinea pig left atrium assessed as positive inotropic potency relative to serotonin. The assay is classed as tissue-based. As to conditions: Cardiac atrium. Summed up: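 Electrically paced guinea pig left atrium (1 Hz) in PSS containing ketanserin 1 µM, pH 7.4, 35 °C. Contractile force recorded isometrically while cumulative concentrations of 0.1-100 µM were added (DMSO ≤0.3%). Intrinsic activity is expressed as the maximal response relative to that of 5-HT.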

The target is the same in assay [3]. Put plainly: Agonist activity at 5HT3 receptor in spontaneously beating guinea pig right atrium assessed as positive chronotropic potency. Type of assay: functional, tissue-based. As to conditions: Cardiac atrium. Put shortly:
as §1

The target is the same in assay [4]. Put plainly: Intrinsic activity at 5HT3 receptor in spontaneously beating guinea pig right atrium assessed as positive chronotropic potency relative to serotonin. As to conditions: Cardiac atrium. Put shortly:
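Guinea pig left and right atria were hung in a 15 mL bath of PSS (pH 7.4, 95% O2-5% CO2, 35 °C) with ketanserin 1 µM. The right atrium beat spontaneously; the left was paced at 1 Hz. Cumulative doses (0.1-100 µM; DMSO ≤0.3%) were added after 45-60 min stabilization. Rate or isometric force was recorded. EC50 came from Probit analysis, n≥4. Intrinsic activity was taken relative to 5-HT.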

The test system of the next assay is Rattus norvegicus. Put plainly: Antagonist activity at 5HT3 receptor in urethane-anesthetized Sprague-Dawley rat assessed as prevention of 1-phenylbiguanide-induced bradycardia at 1 ug/kg, iv administered 5 mins before 1-phenylbiguanide challenge measured after 5 mins post-treatment by von Bezold-Jarisch reflex test. The assay is classed as functional. Further details: scale not given: the % may be the effect or the level left.

The target of assay [5] is T1, 5-hydroxytryptamine receptor 3A (Cavia porcellus). Conditions: Thoracic aorta.

For `Cc1[nH]c2ccc(O)cc2c1CCN`, the pD2 in assay [1] was found to be 5.51; in assay [3] it was 5.06. The Intrinsic activity in assay [2] and in assay [4] was 1 each time.
Regarding `COc1cc(N)c(Cl)cc1C(=O)NC1CN2CCC1CC2` (stereo not drawn) [ZACOPRIDE], in the assay on Rattus norvegicus, the Activity is recorded as 100%.
For the compound `NCCc1c[nH]c2ccc(O)cc12`, the pD2 is 4.19 in assay [5], 6.85 in assay [1] and 5.78 in assay [3].
